Measured values from ChEMBL document CHEMBL1687785, “ampG gene of Pseudomonas aeruginosa and its role in β-lactamase expression” (2010).
Values after ≈ are worked out from the molar mass of the structure shown.

Tests used:
Type in all cases: functional
Pseudomonas aeruginosa [1] = experiment: Antimicrobial activity against Pseudomonas aeruginosa isolate 13 obtained from cystic fibrosis patients after 16 to 20 hrs by broth microdilution method in presence of 120 uM carbonyl cyanide m-chlorophenyl-hydrazone
Method in brief: (§1)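 CLSI broth microdilution in Mueller-Hinton broth with CCCP added from a 10 mM DMSO stock to 120 μM final, alongside 2-fold serial antibiotic dilutions. Inoculum from starter cultures grown to OD600 0.5. MIC is the lowest concentration preventing growth after 16-20 h at 37°C. Triplicate.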

Pseudomonas aeruginosa [2] = experiment: Antimicrobial activity against Pseudomonas aeruginosa isolate 13 obtained from cystic fibrosis patients after 16 to 20 hrs by broth microdilution method
Method in brief: (§2)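 CLSI broth microdilution: 2-fold serial antibiotic dilutions in Mueller-Hinton broth, inoculated with about 10^4 cells per 100 μl from starter cultures grown to OD600 0.5. MIC is the lowest concentration preventing growth after 16-20 h at 37°C. Triplicate.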

Pseudomonas aeruginosa [3] = experiment: Antimicrobial activity against ampD, ampDh2, ampDh3 and ampG deficient Pseudomonas aeruginosa PAO1 harboring pZY0901 conferring resistance to gentamycin after 16 to 20 hrs by broth microdilution method in presence of 120 uM carbonyl cyanide m-chlorophenyl-hydrazone
Method in brief: (§3)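 CLSI broth microdilution in Mueller-Hinton broth with serial antibiotic dilutions. CCCP was added from a 10 mM DMSO stock to 120 μM final, then the bacterial culture was added as inoculum (about 10^4 cells from OD600 0.5 starter cultures). MIC was the lowest concentration preventing growth after 16 to 20 h at 37°C, run in triplicate.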

Pseudomonas aeruginosa [4] = experiment: Antimicrobial activity against Pseudomonas aeruginosa isolate 17 obtained from cystic fibrosis patients after 16 to 20 hrs by broth microdilution method
Method in brief: (§4)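 CLSI broth microdilution in Mueller-Hinton broth, serial 2-fold antibiotic dilutions. Inoculum about 10^4 cells per well, taken from starter cultures grown to OD600 0.5. MIC was the lowest antibiotic concentration preventing growth after 16 to 20 h at 37°C. Each MIC was determined in triplicate.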

Pseudomonas aeruginosa [5] = experiment: Antimicrobial activity against ampG deficient Pseudomonas aeruginosa PAK after 16 to 20 hrs by broth microdilution method; method in brief: as §4
Pseudomonas aeruginosa [6] = experiment: Antimicrobial activity against ampGh1 deficient Pseudomonas aeruginosa PAO1 after 16 to 20 hrs by broth microdilution method; method in brief: as §4
Pseudomonas aeruginosa [7] = experiment: Antimicrobial activity against ampGh1 deficient Pseudomonas aeruginosa PAK after 16 to 20 hrs by broth microdilution method in presence of 120 uM carbonyl cyanide m-chlorophenyl-hydrazone; method in brief: as §3
Pseudomonas aeruginosa [8] = experiment: Antimicrobial activity against ampG deficient Pseudomonas aeruginosa PAK harboring pZY0901 conferring resistance to gentamycin after 16 to 20 hrs by broth microdilution method in presence of 120 uM carbonyl cyanide m-chlorophenyl-hydrazone; method in brief: as §3
Pseudomonas aeruginosa [9] = experiment: Antimicrobial activity against ampG deficient Pseudomonas aeruginosa PAK harboring pZY0901 conferring resistance to gentamycin after 16 to 20 hrs by broth microdilution method; method in brief: as §4
Pseudomonas aeruginosa [10] = experiment: Antimicrobial activity against ampG deficient Pseudomonas aeruginosa PAO1 after 16 to 20 hrs by broth microdilution method in presence of 120 uM carbonyl cyanide m-chlorophenyl-hydrazone; method in brief: as §3
Pseudomonas aeruginosa [11] = experiment: Antimicrobial activity against Pseudomonas aeruginosa isolate 7 obtained from cystic fibrosis patients after 16 to 20 hrs by broth microdilution method in presence of 120 uM carbonyl cyanide m-chlorophenyl-hydrazone; method in brief: as §3
Pseudomonas aeruginosa [12] = experiment: Antimicrobial activity against Pseudomonas aeruginosa isolate 18 obtained from cystic fibrosis patients after 16 to 20 hrs by broth microdilution method; method in brief: as §4
Pseudomonas aeruginosa [13] = experiment: Antimicrobial activity against ampG deficient Pseudomonas aeruginosa PAO1 after 16 to 20 hrs by broth microdilution method; method in brief: as §4
Pseudomonas aeruginosa [14] = experiment: Antimicrobial activity against ampD, ampDh2, ampDh3 and ampG deficient Pseudomonas aeruginosa PAO1 after 16 to 20 hrs by broth microdilution method in presence of 120 uM carbonyl cyanide m-chlorophenyl-hydrazone; method in brief: as §3
Pseudomonas aeruginosa [15] = experiment: Antimicrobial activity against ampG, ampGh1 deficient Pseudomonas aeruginosa PAO1 after 16 to 20 hrs by broth microdilution method in presence of 120 uM carbonyl cyanide m-chlorophenyl-hydrazone; method in brief: as §3
Pseudomonas aeruginosa [16] = experiment: Antimicrobial activity against Pseudomonas aeruginosa isolate 8 obtained from cystic fibrosis patients after 16 to 20 hrs by broth microdilution method; method in brief: as §4
Pseudomonas aeruginosa [17] = experiment: Antimicrobial activity against ampG deficient Pseudomonas aeruginosa PAK harboring pUCP24 conferring resistance to gentamycin after 16 to 20 hrs by broth microdilution method; method in brief: as §4
Pseudomonas aeruginosa [18] = experiment: Antimicrobial activity against Pseudomonas aeruginosa PAK after 16 to 20 hrs by broth microdilution method in presence of 120 uM carbonyl cyanide m-chlorophenyl-hydrazone; method in brief: as §1
Pseudomonas aeruginosa [19] = experiment: Antimicrobial activity against Pseudomonas aeruginosa isolate 12 obtained from cystic fibrosis patients after 16 to 20 hrs by broth microdilution method; method in brief: as §2
Pseudomonas aeruginosa [20] = experiment: Antimicrobial activity against Pseudomonas aeruginosa isolate 9 obtained from cystic fibrosis patients after 16 to 20 hrs by broth microdilution method in presence of 120 uM carbonyl cyanide m-chlorophenyl-hydrazone; method in brief: as §3
Pseudomonas aeruginosa [21] = experiment: Antimicrobial activity against Pseudomonas aeruginosa PAO1 after 16 to 20 hrs by broth microdilution method in presence of 120 uM carbonyl cyanide m-chlorophenyl-hydrazone; method in brief: as §1
Pseudomonas aeruginosa [22] = experiment: Antimicrobial activity against Pseudomonas aeruginosa isolate 18 obtained from cystic fibrosis patients after 16 to 20 hrs by broth microdilution method in presence of 120 uM carbonyl cyanide m-chlorophenyl-hydrazone; method in brief: as §3
Pseudomonas aeruginosa [23] = experiment: Antimicrobial activity against Pseudomonas aeruginosa isolate 10 obtained from cystic fibrosis patients after 16 to 20 hrs by broth microdilution method in presence of 120 uM carbonyl cyanide m-chlorophenyl-hydrazone; method in brief: as §1
Pseudomonas aeruginosa [24] = experiment: Antimicrobial activity against Pseudomonas aeruginosa isolate 4 obtained from cystic fibrosis patients after 16 to 20 hrs by broth microdilution method; method in brief: as §4
Pseudomonas aeruginosa [25] = experiment: Antimicrobial activity against Pseudomonas aeruginosa isolate 6 obtained from cystic fibrosis patients after 16 to 20 hrs by broth microdilution method; method in brief: as §4
Pseudomonas aeruginosa [26] = experiment: Antimicrobial activity against ampG, ampGh1 deficient Pseudomonas aeruginosa PAK after 16 to 20 hrs by broth microdilution method; method in brief: as §4
Pseudomonas aeruginosa [27] = experiment: Antimicrobial activity against ampD, ampDh2, ampDh3 and ampG deficient Pseudomonas aeruginosa PAO1 harboring pZY0901 conferring resistance to gentamycin after 16 to 20 hrs by broth microdilution method; method in brief: as §4
Pseudomonas aeruginosa [28] = experiment: Antimicrobial activity against ampG, ampGh1 deficient Pseudomonas aeruginosa PAO1 after 16 to 20 hrs by broth microdilution method; method in brief: as §4
Pseudomonas aeruginosa [29] = experiment: Antimicrobial activity against Pseudomonas aeruginosa isolate 2 obtained from cystic fibrosis patients after 16 to 20 hrs by broth microdilution method; method in brief: as §4
Pseudomonas aeruginosa [30] = experiment: Antimicrobial activity against ampG deficient Pseudomonas aeruginosa PAO1 harboring pUCP24 conferring resistance to gentamycin after 16 to 20 hrs by broth microdilution method; method in brief: as §4
Pseudomonas aeruginosa [31] = experiment: Antimicrobial activity against ampG deficient Pseudomonas aeruginosa PAO1 harboring pZY0901 conferring resistance to gentamycin after 16 to 20 hrs by broth microdilution method; method in brief: as §4
Pseudomonas aeruginosa [32] = experiment: Antimicrobial activity against Pseudomonas aeruginosa isolate 11 obtained from cystic fibrosis patients after 16 to 20 hrs by broth microdilution method in presence of 120 uM carbonyl cyanide m-chlorophenyl-hydrazone; method in brief: as §1
Pseudomonas aeruginosa [33] = experiment: Antimicrobial activity against Pseudomonas aeruginosa isolate 17 obtained from cystic fibrosis patients after 16 to 20 hrs by broth microdilution method in presence of 120 uM carbonyl cyanide m-chlorophenyl-hydrazone; method in brief: as §3
Pseudomonas aeruginosa [34] = experiment: Antimicrobial activity against ampG deficient Pseudomonas aeruginosa PAO1 harboring pUCP24 conferring resistance to gentamycin after 16 to 20 hrs by broth microdilution method in presence of 120 uM carbonyl cyanide m-chlorophenyl-hydrazone; method in brief: as §3

CC1(C)S[C@@H]2[C@H](NC(=O)[C@H](N)c3ccccc3)C(=O)N2[C@H]1C(=O)O [AMPICILLIN]
MIC (Pseudomonas aeruginosa [1]): 8 µg/mL | MIC (Pseudomonas aeruginosa [2]): > 1020 µg/mL | MIC (Pseudomonas aeruginosa [3]): 32 µg/mL | MIC (Pseudomonas aeruginosa [4]): 512 µg/mL (≈ 1470 µM) | MIC (Pseudomonas aeruginosa [5]): 32 µg/mL (≈ 91.6 µM) | MIC (Pseudomonas aeruginosa [6]): 256 µg/mL (≈ 733 µM) | MIC (Pseudomonas aeruginosa [7]): 256 µg/mL | MIC (Pseudomonas aeruginosa [8]): 32 µg/mL | MIC (Pseudomonas aeruginosa [9]): 512 µg/mL (≈ 1470 µM) | MIC (Pseudomonas aeruginosa [10]): 32 µg/mL | MIC (Pseudomonas aeruginosa [11]): 8 µg/mL | MIC (Pseudomonas aeruginosa [12]): 256 µg/mL (≈ 733 µM) | MIC (Pseudomonas aeruginosa [13]): 32 µg/mL (≈ 91.6 µM) | MIC (Pseudomonas aeruginosa [14]): 16 µg/mL | MIC (Pseudomonas aeruginosa [15]): 32 µg/mL | MIC (Pseudomonas aeruginosa [16]): 256 µg/mL (≈ 733 µM) | MIC (Pseudomonas aeruginosa [17]): 32 µg/mL (≈ 91.6 µM) | MIC (Pseudomonas aeruginosa [18]): 256 µg/mL | MIC (Pseudomonas aeruginosa [19]): > 1020 µg/mL | MIC (Pseudomonas aeruginosa [20]): 8 µg/mL | MIC (Pseudomonas aeruginosa [21]): 128 µg/mL | MIC (Pseudomonas aeruginosa [22]): 256 µg/mL | MIC (Pseudomonas aeruginosa [23]): 8 µg/mL | MIC (Pseudomonas aeruginosa [24]): 512 µg/mL (≈ 1470 µM) | MIC (Pseudomonas aeruginosa [25]): > 1020 µg/mL | MIC (Pseudomonas aeruginosa [26]): 32 µg/mL (≈ 91.6 µM) | MIC (Pseudomonas aeruginosa [27]): 1020 µg/mL (≈ 2930 µM) | MIC (Pseudomonas aeruginosa [28]): 32 µg/mL (≈ 91.6 µM) | MIC (Pseudomonas aeruginosa [29]): 256 µg/mL (≈ 733 µM) | MIC (Pseudomonas aeruginosa [30]): 32 µg/mL (≈ 91.6 µM) | MIC (Pseudomonas aeruginosa [31]): 1020 µg/mL (≈ 2930 µM) | MIC (Pseudomonas aeruginosa [32]): 8 µg/mL | MIC (Pseudomonas aeruginosa [33]): 8 µg/mL | MIC (Pseudomonas aeruginosa [34]): 32 µg/mL
